{"data": "Assay results collected from several papers", "RET M918T": "Proto-oncogene tyrosine-protein kinase receptor Ret (RET, Homo sapiens, UniProt P07949, M918T)", "RET V804L": "Proto-oncogene tyrosine-protein kinase receptor Ret (RET, Homo sapiens, UniProt P07949, V804L)", "RET": "Proto-oncogene tyrosine-protein kinase receptor Ret (RET, Homo sapiens, UniProt P07949)", "RET V804M": "Proto-oncogene tyrosine-protein kinase receptor Ret (RET, Homo sapiens, UniProt P07949, V804M)", "note": "Lines come from different studies, so protocols differ."}
{"SMILES": "CNC(=O)[C@@H]1CC[C@@H](n2c(-c3ccc4cnccc4c3)nc3ccc(C(=O)NCc4cccc(C(N)=O)c4)cc32)C1", "target": "RET M918T", "assay": "binding, competition with immobilised ligand", "conditions": "1 µM", "remaining binding": "98%"}
{"SMILES": "O=C(c1ccc(Nc2nccc(-c3cc4ccccc4s3)n2)cc1)N1CCC(N2CCCC2)CC1", "target": "RET V804L", "assay": "binding, competition with immobilised ligand", "conditions": "1 µM", "remaining binding": "80%"}
{"SMILES": "COc1ncc2cc3ccccc3nc2c1C#N", "target": "RET", "assay": "cell-free assay, competition with immobilised ligand", "conditions": "5 µM", "remaining binding": "96%"}
{"SMILES": "CN(C)c1ncc(F)c(-c2cnn3ncccc23)n1", "target": "RET V804M", "assay": "binding", "conditions": "1 µM", "remaining binding": "100%"}
{"SMILES": "c1cncc(-c2cccc(Nc3nccc(NC4CCCCC4)n3)c2)c1", "target": "RET V804M", "assay": "binding, competition with immobilised ligand", "conditions": "10 µM", "remaining binding": "8.8%"}
{"SMILES": "O=C(c1ccc(Nc2ncc(Cl)c(-c3ccc(Cl)s3)n2)cc1)N1CCC(N2CCCC2)CC1", "target": "RET V804M", "assay": "binding, competition with immobilised ligand", "conditions": "1 µM", "remaining binding": "12%"}
{"SMILES": "CCN1CCN(Cc2ccc(C(=O)Nc3ccc(C)c(Oc4ccc5c(c4)CC(=O)N5)c3)cc2C(F)(F)F)CC1", "target": "RET V804M", "assay": "binding, competition with immobilised ligand", "conditions": "1 µM", "remaining binding": "67%"}
{"SMILES": "CN(CCCC(F)(F)F)c1nccc(-c2cnn3ncccc23)n1", "target": "RET V804L", "assay": "binding", "conditions": "1 µM", "remaining binding": "100%"}
{"SMILES": "O=C(N[C@H]1CCCCC/C=C\\C2C[C@@]2(C(=O)O)NC(=O)[C@@H]2C[C@@H](Oc3ccncc3)CN2C1=O)OC1CCCC1 (stereo partly drawn)", "target": "RET M918T", "assay": "binding, competition with immobilised ligand", "conditions": "1 µM", "remaining binding": "96%"}
{"SMILES": "F[C@@H]1CCN(c2nccc(-c3cnn4ncccc34)n2)C1", "target": "RET V804L", "assay": "binding", "conditions": "1 µM", "remaining binding": "100%"}
{"SMILES": "COc1cc(-c2cn(C3CCc4ccccc4N(CC(F)(F)F)C3=O)nn2)ccc1-n1ccc(C)n1 (stereo not drawn)", "target": "RET V804M", "assay": "cell-free assay, competition with immobilised ligand", "conditions": "1 µM", "remaining binding": "100%"}
{"SMILES": "COc1cnc(Nc2cccc(S(N)(=O)=O)c2)nc1N1CCN(c2ccccc2)CC1", "target": "RET V804L", "assay": "binding, competition with immobilised ligand", "conditions": "1 µM", "remaining binding": "73%"}
{"SMILES": "Cc1cnn2ncc(-c3ccnc(N(C)C)n3)c2c1", "target": "RET V804L", "assay": "binding", "conditions": "1 µM", "remaining binding": "100%"}
{"SMILES": "Cc1noc([C@H]2C[C@@H](c3ccc(C(F)(F)F)cc3)CN(C(=O)N3CCS(=O)(=O)C3)C2)n1", "target": "RET V804L", "assay": "cell-free assay, competition with immobilised ligand", "conditions": "1 µM", "remaining binding": "100%"}
{"SMILES": "O=C(NCCCN1CCOCC1)c1ccc(Nc2nccc(-c3cc4ccccc4s3)n2)cc1", "target": "RET M918T", "assay": "binding, competition with immobilised ligand", "conditions": "1 µM", "remaining binding": "93%"}
{"SMILES": "CN(C)CC#Cc1ccc(OCCCc2sc(N3CCc4cccc(C(=O)Nc5nc6ccccc6s5)c4C3)nc2C(=O)O)c(F)c1", "target": "RET", "assay": "cell-free assay, competition with immobilised ligand", "conditions": "1 µM", "remaining binding": "100%"}
{"SMILES": "COc1ccnn2ncc(-c3ccnc(N(C)C)n3)c12", "target": "RET M918T", "assay": "binding", "conditions": "1 µM", "remaining binding": "100%"}
{"SMILES": "CO[C@@H](C)c1c(Nc2ccc([C@H](N(C)C(=O)C3CCS(=O)(=O)CC3)C(F)(F)F)cc2)cnc2cc(Cl)nn12", "target": "RET V804M", "assay": "cell-free assay, competition with immobilised ligand", "conditions": "1 µM", "remaining binding": "94%"}
{"SMILES": "O=C(Nc1c[nH]nc1C(=O)NC1CCNCC1)c1cc(F)cc(F)c1", "target": "RET V804M", "assay": "binding, competition with immobilised ligand", "conditions": "1 µM", "remaining binding": "99%"}
{"SMILES": "COc1cc(-c2cn(C3CCc4c(F)cccc4N(CC(F)(F)F)C3=O)nn2)ccc1-n1cnc(C)c1 (stereo not drawn)", "target": "RET M918T", "assay": "cell-free assay, competition with immobilised ligand", "conditions": "1 µM", "remaining binding": "100%"}
{"SMILES": "N[C@H]1CCN(c2nccc(-c3cnn4ncccc34)n2)C1", "target": "RET V804M", "assay": "binding", "conditions": "1 µM", "remaining binding": "100%"}
